# Screening results from PubChem.
# A selection: hits, their analogues and other compounds. The true share with any hit is near 4.8%.
# 697 NFkB inh = lowers PMA/ionomycin-induced NF-kB signal in 697 B cells. AID 435022. 697 B-cell NF-kB luciferase reporter, 16 h. 330,000 tested, 0.33% active. inhibition, % at 4 µM; in the data active means inhibition above about 35%
# HSF-1 act = increases HSF-1 driven luciferase reporter signal; NIH3T3-HGL HSF-1 luciferase reporter, MG132, 8 h; 100% = twice DMSO control signal; activation, % at 9 µM; 300,000 tested, 1.7% active; AID 504408;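 active means mean replicate activation of at least 50% with a set share of replicates each reaching 50%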;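 further: 0% = median of the neutral control wells and 100% = twice that signal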
# Jurkat NFkB inh = inhibitors of the PMA/ionomycin-induced NF-kB reporter in Jurkat cells; PMA/ionomycin-induced NF-kB luciferase reporter, luminescence; inhibition, % at 4 µM; 330,000 tested, 0.53% active; AID 435003; in the data active means inhibition above about 50%
# T cruzi repl = blocks replication of Trypanosoma cruzi; T. cruzi beta-gal in NIH3T3, luminescence, 90 h; inhibition, % (concentration not given with the values); 300,000 tested, 1.4% active; AID 1885;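 active means mean inhibition across valid replicates above about 55%, limit read from the data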;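 further: signal also drops with host cell toxicity which is not excluded here; 0% = plate median of DMSO wells and 100% = zero luminescence signal; higher percent means less beta-gal luminescence so fewer parasites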
#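 System: mouse NIH/3T3 fibroblasts infected with β-gal-expressing T. cruzi Tulahuen C4 / Input: NIH/3T3 cells, 5,000 per well / Buffer or medium: Low-serum DMEM with 2% FBS / Probe or stimulus: 5000 reporter trypomastigotes per well / Schedule: ≥90 h infection period, 3 h prior cell attachment / Measured by: GalScreen luminescence, 60 min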
# GPR7 antagonist = human neuropeptides B/W receptor 1 antagonism; P48145; GPR7-expressing cells, fluorescence antagonist assay; inhibition, % at 4.4 µM; 290,000 tested, 1.1% active; in the data active means inhibition above about 16%, passing the limit was not always enough;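 further: cells stimulated with the agonist NPW; 0% = agonist with vehicle and 100% = vehicle without agonist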
# Target sequence (P48145 whole entry, looked up): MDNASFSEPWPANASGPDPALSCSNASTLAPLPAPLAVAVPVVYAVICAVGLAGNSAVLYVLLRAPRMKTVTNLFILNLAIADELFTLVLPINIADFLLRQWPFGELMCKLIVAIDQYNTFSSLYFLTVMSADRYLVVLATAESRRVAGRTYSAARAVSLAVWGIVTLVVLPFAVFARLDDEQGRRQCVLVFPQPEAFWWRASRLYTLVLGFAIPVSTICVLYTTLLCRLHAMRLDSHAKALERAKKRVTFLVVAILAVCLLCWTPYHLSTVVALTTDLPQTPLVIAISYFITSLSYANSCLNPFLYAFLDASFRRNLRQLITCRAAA
# HSF1 inh = HSF1 inhibition. NIH3T3-HGL HSE-luciferase, MG132-induced, luminescence 8 h; active compounds read low. activity change, negative = inhibition, % at 7.5 µM (by protocol). 300,000 tested, 0.77% active;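 active means more than half of replicate wells show activity change below -50%, luminescence cut by over half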;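 further: luciferase reports HSF-1 transcriptional activity via heat shock element; 0% = median of DMSO wells and -100% = zero luminescence signal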
# * hit, by the source's call; . = not tested or not shown.
SMILES,697 NFkB inh,HSF-1 act,Jurkat NFkB inh,T cruzi repl,GPR7 antagonist,HSF1 inh
COc1ccc(C2CC(c3cccs3)=NN2C(=O)c2ccccc2)cc1OC (stereo not drawn),17.0,7.9,-19.6,-6.3,-6.9,-0.2
Cc1cc(C)n(-c2ccc(C(=O)O)cc2)n1,-20.1,22.8,-7.2,-13.6,-6.2,1.5
CN(N=Nc1ccc([N+](=O)[O-])cc1)c1ccccc1,-57.9,74.3*,-60.5,6.8,1.7,44.1
CC(C)CC(=O)Nc1ccc(C(=O)COC(=O)CN2C(=O)NC3(CCCCC3C)C2=O)cc1 (stereo not drawn),18.8,.,4.8,.,.,.
COc1cccc(-n2nc(C(N)=O)c(O)cc2=O)c1,10.7,2.5,-2.0,1.0,-1.1,-4.2
Cc1ccccc1NS(=O)(=O)c1nnc(NC(=O)C(C)C)s1,-25.1,36.4,-12.5,-11.2,2.6,9.4
Cc1ccc(N2CCN(c3ccc(C)cc3)C2c2cccnc2)cc1,-17.5,11.3,1.6,59.4*,2.9,5.4
CCC(C)[C@H](NC(=O)NCc1cccc(OC)c1)C(=O)O (stereo partly drawn),8.5,-86.1,15.8,-10.5,-3.1,-83.0*
c1ccc(CCNc2nc(-c3ccccn3)cs2)cc1,-144.3,53.5*,-90.3,6.7,2.3,32.3
N#C/C(=C/c1ccc(N2CCOCC2)o1)c1ccc(Br)cc1,-8.0,93.5*,-6.1,47.4,-3.4,80.0
CC(C)Cn1c(N)c(C(=O)COC(=O)c2ccc(O)cc2)c(=O)n(C)c1=O,11.7,0.7,16.1,9.1,1.6,-0.8
Cc1cccc(C)c1NC(=O)CNC(=O)C(Cc1ccccc1)NC(=O)c1ccccc1 (stereo not drawn),8.1,22.5,-9.9,0.2,12.5,3.8
CC(O)CNc1nc2sc3c(c2c(=O)n1CCc1ccccc1)CCCCC3 (stereo not drawn),-15.3,27.2,-30.0,56.9*,-8.4,9.8
COc1ccccc1NC(=O)C(=O)NCCC1CCCCN1S(=O)(=O)c1ccc(F)cc1 (stereo not drawn),-9.3,-3.3,6.6,20.3,.,-4.4
Cc1ccc(S(=O)(=O)NCCC(=O)NCC(c2cccs2)N(C)C)cc1 (stereo not drawn),17.5,.,-9.8,.,.,.
CN(C(=O)COC(=O)CSc1ccc(C(N)=O)cc1[N+](=O)[O-])C1CCS(=O)(=O)C1 (stereo not drawn),-4.7,1.4,10.8,-9.0,.,-5.4
Nc1nc(-c2ccc(F)cc2)cc(C(F)(F)F)n1,-13.1,7.0,-5.9,-13.5,4.4,3.1
C/C(=N\NC(=O)c1ccc(Cl)cc1)c1ccc(Br)s1,-38.1,9.9,-30.5,58.2*,-13.6,4.9
COC(=O)c1ccc(NC(=O)c2ccccc2C(=O)Nc2ccc(C(=O)OC)cc2)cc1,11.1,-44.9,27.7,8.8,.,-29.6
CCOc1cc(/C=C\[N+](=O)[O-])ccc1OCC(=O)N1CCOCC1,7.0,310.5*,-4.3,-3.1,1.5,188.5
CCC(=O)Nc1c(-c2ccc3ccccc3c2)nc2ccccn12,-9.2,15.6,-16.7,-6.2,-15.3,13.7
COc1cc(-c2n[nH]c(=S)n2-c2ccc(Br)cc2)cc(OC)c1OC,-5.2,12.3,-0.1,14.0,8.8,1.6
COc1cccc(CNC(=O)c2ccc(NS(=O)(=O)c3ccc4[nH]c(=O)[nH]c4c3)cc2)c1,1.2,.,7.6,.,.,.
CCN(CC)S(=O)(=O)c1ccc2c(c1)nc(SCC(=O)N(C)C1CCS(=O)(=O)C1)n2CC (stereo not drawn),6.1,-11.6,11.0,1.5,.,-6.9
CSc1nc(SCC(=O)NC(c2ccccc2)c2ccccc2)c2c3c(sc2n1)CN(C)CC3,-41.5,-5.8,-6.3,64.3*,-13.4,-8.7
SMILES,697 NFkB inh,HSF-1 act,Jurkat NFkB inh,T cruzi repl,GPR7 antagonist,HSF1 inh
COc1ccc(OC)c(S(=O)(=O)Nc2ccccc2C)c1,5.4,-10.8,-7.9,-1.1,-16.4,3.8
O=C(CN1CCCC1)Nc1ccc(OC(F)(F)F)cc1,-47.8,1.6,-45.2,-4.4,6.7,0.2
CSc1cccc(NC(=O)CC2Oc3ccccc3NC2=O)c1 (stereo not drawn),2.3,-0.9,-2.2,-3.9,0.9,-5.4
O=[N+]([O-])c1cc(-c2ncccn2)c([N+](=O)[O-])s1,0.2,97.4*,-2.8,40.4,-6.7,95.3
Cc1ccc(S(=O)(=O)NCCOc2nc(N3CCOCC3)nc(N3CCOCC3)n2)cc1,17.9,57.8*,8.9,6.6,-6.3,22.2
COc1ccc(OC)c(CN2CCN(C(=O)CCNC(=O)c3ccc(Br)cc3)CC2)c1,-33.2,17.5,-17.9,60.3*,.,3.7
C=CCn1c(O)c(N=NC(=S)Nc2cccc(C)c2)c2ccccc21,8.0,-27.2,3.9,58.5*,2.0,-18.1
COc1ccccc1NS(=O)(=O)c1cc2c3c(c1)CCN3C(=O)CC2,23.8,5.5,-7.2,2.5,.,1.6
O=[N+]([O-])c1c(Nc2ccccc2O)cc(Cl)c2nonc12,-31.4,206.6*,-6.7,58.7*,22.2,150.2
C=CCOc1ccnc(-c2ccccc2)n1,.,5.1,.,-1.6,-11.6,3.3
CC1(C)C2CCC1(C)C(OCC[N+](C)(C)CC(=O)OC1CCCCC1)C2 (stereo not drawn),2.2,-5.8,1.9,63.1*,20.2*,-8.4
CCc1nnc(N/N=C/c2cc(Br)c(O)cc2O)n1N,-2.7,56.9*,15.5,-2.4,-9.6,40.1
CC(=O)/C(=N/Nc1cccc(Cl)c1)Sc1nnc(C(O)c2ccccc2)n1-c1ccccc1 (stereo not drawn),6.5,14.1,-1.0,7.7,26.5*,0.9
COc1ccccc1/C=C/C1=NC(=C\C=C/c2ccccc2)/C(=O)O1,5.7,170.9*,-1.5,-25.9,8.1,132.7
Nc1c(Cl)cc(-c2csc(N3CCCC3c3nc4cc(Cl)c(N5CCCCC5)cc4n3CCCO)n2)cc1Cl (stereo not drawn),-3.3,-2.1,-6.0,7.7,.,-3.0
S=C(c1cn(CCOc2ccccc2)c2ccccc12)N1CCCC1,2.3,33.1,8.6,15.6,13.6,14.5
c1coc(CNc2nc(N3CCCCC3)nc3ccccc23)c1,-39.4,9.8,41.5,48.5,16.2,-6.5
O=C(Nc1cccc(S(=O)(=O)N2CCCCC2)c1)c1ccc([N+](=O)[O-])o1,21.0,73.5*,15.3,40.3,-2.0,55.6
CC(=O)Nc1ccc(S(=O)(=O)NCCN2CCNC2=O)cc1Cl,-18.5,18.8,-28.9,-17.0,-4.6,-5.5
CC(=O)OCC(=O)[C@@]1(O)[C@H](C)C[C@H]2[C@@H]3CCC4=CC(=O)C=C[C@]4(C)[C@@]3(F)[C@@H](O)C[C@@]21C,3.4,-50.1,6.1,27.3,-0.2,-42.1
O=C1/C(=C/c2cccs2)Cc2ccccc21,-24.3,5.6,0.4,-0.8,2.4,-2.4
O=C(N/N=C/c1cc([N+](=O)[O-])ccc1O)C(O)(c1ccccc1)c1ccccc1,-6.7,-35.3,-3.0,3.7,-1.1,-41.2
